Source: ChEMBL document CHEMBL1128699, “Inhibition of the EGF-stimulated cellular proliferation of ER 22 cells by hydroxybiphenyl derivatives” (J Med Chem, 1995)

Key:
[1] = biological target: T1, Epidermal growth factor receptor (Homo sapiens, UniProt P00533); conditions: 10 uM
[2] = biological target: T1, Epidermal growth factor receptor; test: In vitro inhibition of intrinsic tyrosine protein kinase activity of the Epidermal growth factor receptor using […]
Outline: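 Enzyme source was ER 22 membranes purified on 32% sucrose. Reaction buffer: 20 mM Hepes pH 7.4, 1 mM MnCl2, 0.1 mg/mL BSA, 100 ng/mL EGF. Receptor was preincubated with EGF for 10 min at room temperature, then inhibitor was added. It was stopped with TCA; supernatant was spotted on phosphocellulose paper, washed in phosphoric acid and counted by scintillation.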

[3] = biological target: T1, Epidermal growth factor receptor; conditions: 5 uM
[4] = biological target: T1, Epidermal growth factor receptor; conditions: 10 uM; remark: listed apart in the source
[5] = biological target: T1, Epidermal growth factor receptor; conditions: 5 uM; remark: listed apart in the source
[6] = biological target: T1, Epidermal growth factor receptor; conditions: 10 uM; remark: listed apart in the source
[7] = biological target: T1, Epidermal growth factor receptor; test: Inhibition of Epidermal growth factor receptor activity against […] at 10 uM
[8] = biological target: T1, Epidermal growth factor receptor; conditions: 1.25 uM
[9] = biological target: T1, Epidermal growth factor receptor; conditions: 10 uM; remark: listed apart in the source

T1 sequence (P00533 whole entry): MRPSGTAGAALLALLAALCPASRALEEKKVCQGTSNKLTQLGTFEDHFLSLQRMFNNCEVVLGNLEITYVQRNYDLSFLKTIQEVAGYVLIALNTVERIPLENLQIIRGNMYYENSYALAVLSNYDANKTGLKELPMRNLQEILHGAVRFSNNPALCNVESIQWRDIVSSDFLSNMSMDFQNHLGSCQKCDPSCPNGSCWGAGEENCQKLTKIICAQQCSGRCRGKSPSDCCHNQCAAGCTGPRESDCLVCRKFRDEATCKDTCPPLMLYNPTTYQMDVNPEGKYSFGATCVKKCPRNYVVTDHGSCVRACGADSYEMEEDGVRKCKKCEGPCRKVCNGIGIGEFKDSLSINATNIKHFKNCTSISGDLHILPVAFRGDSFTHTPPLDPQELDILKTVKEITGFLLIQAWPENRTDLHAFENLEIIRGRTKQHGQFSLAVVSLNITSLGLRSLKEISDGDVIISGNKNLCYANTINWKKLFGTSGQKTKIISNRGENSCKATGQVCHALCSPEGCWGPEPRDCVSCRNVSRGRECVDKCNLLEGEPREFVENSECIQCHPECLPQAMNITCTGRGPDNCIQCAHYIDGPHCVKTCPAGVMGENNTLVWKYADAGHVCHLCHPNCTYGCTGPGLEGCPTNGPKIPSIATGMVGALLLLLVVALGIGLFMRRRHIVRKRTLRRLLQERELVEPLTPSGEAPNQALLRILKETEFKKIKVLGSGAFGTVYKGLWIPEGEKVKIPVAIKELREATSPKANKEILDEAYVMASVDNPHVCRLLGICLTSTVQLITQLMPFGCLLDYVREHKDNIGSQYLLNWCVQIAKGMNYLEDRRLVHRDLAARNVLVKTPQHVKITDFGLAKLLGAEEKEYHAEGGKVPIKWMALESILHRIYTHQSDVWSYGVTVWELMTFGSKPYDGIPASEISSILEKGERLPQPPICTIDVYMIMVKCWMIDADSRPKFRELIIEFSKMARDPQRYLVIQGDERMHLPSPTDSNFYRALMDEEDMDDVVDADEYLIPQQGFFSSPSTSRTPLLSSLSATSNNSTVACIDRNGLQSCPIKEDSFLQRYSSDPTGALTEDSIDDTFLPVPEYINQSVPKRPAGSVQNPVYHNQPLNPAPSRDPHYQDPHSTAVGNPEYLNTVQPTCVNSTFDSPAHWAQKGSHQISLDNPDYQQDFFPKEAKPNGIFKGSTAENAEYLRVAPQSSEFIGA

In the case of COCOc1cc(-c2ccccc2)ccc1-c1ccc(C(=O)O)cc1, the inhibition [1] is reported as 8%.

Compound CC(C)(C)c1ccc(-c2ccc(C(=O)O)cc2)c(O)c1 has an IC50 [2] of over 10 µM.

Work on COCOc1c(-c2ccccc2)cccc1-c1ccc(C(=O)OCC(C)CC(C)(C)C)cc1 (stereo not drawn) yielded an inhibition [1] of 16%.

Work on O=C(NCc1ccccc1)c1ccc(-c2ccc(-c3ccccc3)cc2O)cc1 yielded an IC50 [2] of over 1 µM.

CC(COC(=O)c1ccc(-c2ccc(C(C)(C)C)cc2O)cc1)CC(C)(C)C (stereo not drawn) was tested, and the inhibition [3] was 25% and the inhibition [4] was 3%.

In the case of COCOc1cc(-c2ccccc2)ccc1-c1ccc(C(=O)NCc2ccccc2)cc1, the IC50 [2] is reported as over 1 µM.

CC(COC(=O)c1ccc(-c2cccc(-c3ccccc3)c2O)cc1)CC(C)(C)C (stereo not drawn) showed an inhibition [1] of 11%.

Work on CC(COC(=O)c1ccc(-c2cc(O)cc(C(C)(C)C)c2)cc1)CC(C)(C)C (stereo not drawn) yielded an inhibition [4] of 10%.

With COC(=O)c1ccc(-c2ccc(C(C)(C)C)cc2O)cc1 the inhibition [4] was 6%.

Compound COC(=O)c1ccc(-c2cc(O)cc(C(C)(C)C)c2)cc1 has an IC50 [2] of over 10 µM.

Compound COCOc1cc(-c2ccccc2)ccc1-c1ccc(C(=O)OC)cc1 has an inhibition [1] of 2%.

Compound COC(=O)c1ccc(-c2cccc(-c3ccccc3)c2O)cc1 has an IC50 [2] of over 20 µM.

Compound COCOc1cc(C(C)(C)C)ccc1-c1ccc(C(=O)NCc2ccccc2)cc1 has an inhibition [5] of 47% and an IC50 [2] of over 5 µM.

CC(C)(C)c1cc(O)cc(-c2ccc(C(=O)O)cc2)c1 gave an IC50 [2] of over 50 µM.

O=C(NCc1ccccc1)c1ccc(-c2cc(O)cc(-c3ccccc3)c2)cc1 showed an inhibition [4] of 5%.

For CC(COC(=O)c1ccc(-c2ccc(-c3ccccc3)cc2O)cc1)CC(C)(C)C (stereo not drawn), the inhibition [1] was 3% and the inhibition [3] was 27%.

Work on COCOc1cc(C(C)(C)C)ccc1-c1ccc(C(=O)OCC(C)CC(C)(C)C)cc1 (stereo not drawn) yielded an IC50 [2] of over 50 µM.

In the case of CC(C)(C)c1cc(O)cc(-c2ccc(CO)cc2)c1, the inhibition [6] is reported as 21% and the IC50 [2] is reported as over 10 µM.

O=C(NCc1ccccc1)c1ccc(-c2cccc(-c3ccccc3)c2O)cc1 was tested, and the IC50 [2] was over 5 µM.

For CC(C)(C)c1cc(O)cc(-c2ccc(C(=O)NCc3ccccc3)cc2)c1, the IC50 [2] was over 5 µM.

Compound COCOc1cc(C(C)(C)C)ccc1-c1ccc(C(=O)OC)cc1 has an IC50 [7] of over 10 µM.

For COCOc1cc(-c2ccccc2)ccc1-c1ccc(C(=O)OCC(C)CC(C)(C)C)cc1 (stereo not drawn), the inhibition [3] was 10% and the IC50 [2] was over 20 µM.

CC(COC(=O)c1ccc(-c2cc(O)cc(-c3ccccc3)c2)cc1)CC(C)(C)C (stereo not drawn) was tested, and the inhibition [4] was 15%.

In the case of COC(=O)c1ccc(-c2ccc(-c3ccccc3)cc2O)cc1, the inhibition [8] is reported as 41% and the IC50 [2] is reported as 14 µM.

In the case of CC(C)(C)c1ccc(-c2ccc(C(=O)NCc3ccccc3)cc2)c(O)c1, the inhibition [9] is reported as 57% and the IC50 [2] is reported as over 5 µM.

For O=C(O)c1ccc(-c2cc(O)cc(-c3ccccc3)c2)cc1, the inhibition [4] was 9%.
